A short description of test [1]: Inhibition of soybean 15-LOX using arachidonic acid or linoleic acid as substrate preincubated with enzyme followed by substrate addition up to 5 mins by chromogenic method. Also noted: species or system Glycine max. The method in brief:
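Kit-based assay: soybean LOX pre-mixed with test compound ([…], in DMSO), started with arachidonic or linoleic acid, shaken at least 5 min. Chromogen added to stop and develop, absorbance at 490–500 nm. Quercetin as positive control, DMSO as 100% activity, buffer as blank. IC50 from non-linear dose-response of % inhibition.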

Test [2] is described as follows: Antioxidant activity assessed as inhibition of DPPH radical formation after 30 mins. It counts as functional. Put shortly: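 Test compound at […] mixed 1:1 with […], kept dark at room temperature 30 min, absorbance read at 517 nm. Ascorbic acid as positive control, DMSO as blank. % scavenging taken against a no-compound control. IC50 by linear regression of the dose-response, in mg/mL, mean ± SD of three replicates.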
For orientation: Loss of DPPH colour is used to gauge radical scavenging.

Test [3] is described as follows: Antioxidant activity in PBS buffer assessed as NO scavenging activity after 90 mins in presence of sodium nitroprusside by Griess assay. The test is classed as functional. The method in brief:
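Test compound at […] mixed 1:1 with 10 mM sodium nitroprusside in PBS pH 7.4, held 90 min at room temperature. Equal volume of Griess reagent (1% sulphanilamide, 0.1% naphthyl ethylene diamine in 2.5% […]) added, absorbance at 546 nm. Ascorbic acid as positive control, DMSO as blank. IC50 by linear regression, mg/mL, mean ± SD of three.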

Test [4] is described as follows: Antioxidant activity assessed as superoxide dismutase-like activity by measuring inhibition of xanthine oxidase-induced superoxide anion level measured ever 30 secs for 5 mins by NBT reduction assay. It counts as functional. The method in brief:
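Kit-based assay at room temperature in cuvettes: reaction buffer, xanthine and NBT, then test compound ([…]), then xanthine oxidase. A550 read every 30 s from 30 s to 5 min 30 s. Rate per minute compared with a negative control gives % inhibition. IC50 from non-linear dose-response, mean ± SEM of three. Ascorbic acid as reference.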

Test [5] in a line: Potency index, ratio of ascorbic acid IC50 to compound IC50 for antioxidant activity assessed as inhibition of DPPH radical. It counts as functional.
The next test deals with Glycine max. Description: Potency index, ratio of quercetin IC50 to compound IC50 for inhibition of soybean 15-LOX.
Test [6] is described as follows: Potency index, ratio of ascorbic acid IC50 to compound IC50 for antioxidant activity in PBS buffer assessed as NO scavenging activity. It counts as functional.
Test [7] in a line: Potency index, ratio of ascorbic acid IC50 to compound IC50 for antioxidant activity assessed as superoxide dismutase-like activity by measuring inhibition of xanthine oxidase-induced superoxide anion level. The test is classed as functional.

In brackets after ≈: the same amount, converted by molar mass.

One may read the IC50 as the concentration at which inhibition is half-maximal.

As to `O=c1c(O)c(-c2ccc(O)c(O)c2)oc2cc(O)cc(O)c12` [QUERCETIN], in test [1], the IC50 came to 6.87 µM.

Consider `c1ccc(-c2[nH]c3ccccc3c2C2CC(c3cccnc3)=NO2)cc1` (configuration not stated), for which the IC50 in test [2] was 60.7 µg/mL (≈ 179 µM); in test [1], 6.71 µM; in test [3], 116.7 µg/mL; in test [4] it was 3.54 µM.

With `CC(=O)N1N=C(c2cccnc2)CC1c1c(-c2ccccc2)[nH]c2ccccc12` (configuration not stated), the 50% inhibitory concentration (IC50) turned out to be 37.97 µg/mL (≈ 99.8 µM) in test [2], 4.56 µM in test [1], 29.8 µg/mL in test [3] and 2.57 µM in test [4].

As to `c1ccc(-c2[nH]c3ccccc3c2C2CC(c3cccs3)=NN2)cc1` (configuration not stated), the half-inhibitory concentration (IC50) is 18.3 µg/mL (≈ 53.3 µM) in test [2], 9.41 µM in test [1], 24.04 µg/mL in test [3] and 6.51 µM in test [4].

On to `O=C(c1ccccc1)N1N=C(c2cccnc2)CC1c1c(-c2ccccc2)[nH]c2ccccc12` (configuration not stated), for which the concentration for half-maximal inhibition (IC50) in test [2] worked out at 48.21 µg/mL (≈ 109 µM); in test [1], 7.23 µM; in test [3] it was 50.33 µg/mL; in test [4] it was 4.62 µM.

For the compound `CC(=O)N1N=C(c2ccncc2)CC1c1c(-c2ccccc2)[nH]c2ccccc12` (configuration not stated), the half-inhibitory concentration (IC50) in test [2] stood at 98.54 µg/mL (≈ 259 µM); in test [1] it was 8.74 µM; in test [3], 29.14 µg/mL; in test [4], 5.47 µM.

With `c1ccc(-c2[nH]c3ccccc3c2C2CC(c3cccnc3)=NN2)cc1` (configuration not stated), the concentration for half-maximal inhibition (IC50) in test [2] turned out to be 13.61 µg/mL (≈ 40.2 µM); in test [1], 3.84 µM; in test [3], 35.01 µg/mL; in test [4], 1.78 µM. Besides, the Ratio IC50 in test [5] is 1.7; in the test with Glycine max, 1.8; in test [6], 0.7; in test [7], 2.

In the case of `CN1N=C(c2ccncc2)CC1c1c(-c2ccccc2)[nH]c2ccccc12` (configuration not stated), the half-maximal inhibitory concentration (IC50) in test [2] was found to be 33.1 µg/mL (≈ 93.9 µM); in test [1], 9.32 µM; in test [3], 37.1 µg/mL; in test [4] it was 5.41 µM.

In the case of `c1ccc(-c2[nH]c3ccccc3c2C2CC(c3ccncc3)=NN2)cc1` (configuration not stated), the half-maximal inhibitory concentration (IC50) was 15.83 µg/mL (≈ 46.8 µM) in test [2], 6.54 µM in test [1], 20.99 µg/mL in test [3] and 3.24 µM in test [4].

With `O=C(c1ccccc1)N1N=C(c2ccncc2)CC1c1c(-c2ccccc2)[nH]c2ccccc12` (configuration not stated), the IC50 was determined as 107.32 µg/mL (≈ 243 µM) in test [2], 5.14 µM in test [1], 52.54 µg/mL in test [3] and 4.27 µM in test [4].

Take `O=C1O[C@H]([C@@H](O)CO)C(O)=C1O` [ASCORBIC ACID]: the IC50 in test [2] amounted to 23.4 µg/mL (≈ 133 µM); in test [3], 24.5 µg/mL; in test [4], 3.54 µM.

As to `c1ccc(-c2[nH]c3ccccc3c2C2CC(c3ccncc3)=NO2)cc1` (configuration not stated), the IC50 in test [2] came to 59.94 µg/mL (≈ 177 µM); in test [1] it was 4.89 µM; in test [3], 70.5 µg/mL; in test [4], 1.87 µM.

Regarding `c1ccc(-c2[nH]c3ccccc3c2C2CC(c3cccs3)=NO2)cc1` (configuration not stated), the IC50 in test [2] was found to be 117.5 µg/mL (≈ 341 µM); in test [1] it was 7.51 µM; in test [3], 233.4 µg/mL; in test [4], 4.26 µM.

Values taken from ChEMBL document CHEMBL4145485, “Design, synthesis, biological evaluation and docking studies of new 3-(4,5-dihydro-1H-pyrazol/isoxazol-5-yl)-2-phenyl-1H-indole derivatives as potent antioxidants and 15-lipoxygenase inhibitors” (Eur J Med Chem, 2018).
